Series [1] in a line: Aqueous solubility of compound in pH 7.4 PBS sonicated for 30 mins followed by 24 hrs incubation under shaking condition by UV-Vis spectroscopy. Particulars: buffer, pH 7.4, 24 h. It is filed as physicochemical. The essentials: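 Compound powder added to phosphate buffer (PBS, pH 7.4) until a suspension formed. Sonicated 30 min in a water bath, then shaken 24 h at room temperature to reach equilibrium. Centrifuged, supernatant filtered through a 0.45µm membrane, and filtrate measured by UV spectroscopy against a PBS control.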

Series [2] relates to NCI-H1975. Description: Induction of apoptosis in human NCI-NCI-H1975 cells assessed as viable cells at 5 uM after 48 hrs by Annexin V-FITC/propidium iodide staining based flow cytometry (reference value: 96.1%). It is filed as functional. To be noted: NCI-H1975, 48 h, read-out: Activity.
Series [3] has as its system A549. Description: Induction of apoptosis in human A549 cells assessed as necrotic cells at 5 uM after 48 hrs by Annexin V-FITC/propidium iodide staining based flow cytometry (reference value: 0.88%). It is filed as functional.
For series [4], the system named is NCI-H1975. Briefly: Antiproliferative activity against human NCI-NCI-H1975 by MTT assay. It is filed as functional, cell-based. To be noted: TDE = time-dependent effect.
The test system of series [5] is NCI-H1975. Description: Induction of apoptosis in human NCI-NCI-H1975 cells assessed as necrotic cells at 10 uM after 48 hrs by Annexin V-FITC/propidium iodide staining based flow cytometry (reference value: 0.94%). It is filed as functional.
Series [6] deals with NCI-H1975. Briefly: Induction of apoptosis in human NCI-NCI-H1975 cells assessed as late apoptotic cells at 10 uM after 48 hrs by Annexin V-FITC/propidium iodide staining based flow cytometry (reference value: 0.46%). It is filed as functional.
Series [7] has as its system NCI-H1975. Description: Effect on NQO1 accumulation in human NCI-H1975 cells transfected with DCN1 siRNA3 by densitometric method. It is filed as functional, cell-based. The essentials: (§1)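 H1975 or PC9 cells seeded in 6-well plates for 16-24h, transfected with DCN1 siRNA#3 by lipofection, with or without compound, and collected three days later. Western blot for Cullin3, DCN1, NRF2, HO-1 and NQO1, with densitometry normalized to GAPDH. Three individual experiments, means ± SD.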

Series [8] concerns NCI-H1975. Briefly: Induction of apoptosis in human NCI-NCI-H1975 cells assessed as viable cells at 10 uM after 48 hrs by Annexin V-FITC/propidium iodide staining based flow cytometry (reference value: 96.1%). Particulars: NCI-H1975, 48 h, read-out: Activity. It is filed as functional.
Series [9] concerns PC-9. Briefly: Induction of apoptosis in human PC9 cells assessed as viable cells at 10 uM after 48 hrs by Annexin V-FITC/propidium iodide staining based flow cytometry (reference value: 95.7%). It is filed as functional. Particulars: PC-9, 48 h, read-out: Activity. The essentials:
(§2)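 PC9 cells seeded in 6-well plates (1~2×10^6 cells/mL), incubated overnight, then exposed to 0, 2.5, 5 or 10µM compound for 48h. Harvested cells stained with Annexin-V-FITC/PI for 30 min and analysed by flow cytometry. Three individual experiments; means ± SD.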

Series [10] concerns PC-9. Briefly: Induction of apoptosis in human PC9 cells assessed as viable cells at 5 uM after 48 hrs by Annexin V-FITC/propidium iodide staining based flow cytometry (reference value: 95.7%). Particulars: PC-9, 48 h, read-out: Activity. It is filed as functional. The essentials:
as §2

The test system of series [11] is PC-9. Description: Induction of apoptosis in human PC9 cells assessed as early apoptotic cells at 5 uM after 48 hrs by Annexin V-FITC/propidium iodide staining based flow cytometry (reference value: 1.36%). It is filed as functional. The method in brief: as §2
For series [12], the target named is DCN1-like protein 1 (Homo sapiens, UniProt Q96GG9). Briefly: Binding affinity to N-terminal GST tagged recombinant human DCN1 (58 to 259 residues) expressed in Escherichia coli BL21(DE3) assessed as reduction in DCN1-FAM-labelled N-terminal acetylated UBE2M (1 to 21 residues) protein-protein interaction after 30 mins by HTRF assay.
Series [13] relates to A549. Description: Antiproliferative activity against human A549 by MTT assay. It is filed as functional, cell-based. To be noted: TDE = time-dependent effect.
Series [14] concerns A549. Description: Induction of apoptosis in human A549 cells assessed as viable cells at 10 uM after 48 hrs by Annexin V-FITC/propidium iodide staining based flow cytometry (reference value: 92.9%). Particulars: A549, 48 h, read-out: Activity. It is filed as functional.
Series [15] deals with PC-9. Briefly: Inhibition of colony formation in human PC9 cells after 7 days by crystal violet staining based microscopic analysis. It is filed as functional, cell-based. The essentials: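 H1975, PC9 and A549 cells seeded at 1×10^3 cells per well and cultured overnight, then given fresh medium with compound at 0, 0.625, 1.25, 2.5, 5 or 10μM for 7 days. Cells fixed, stained with 0.1% crystal violet and imaged by microscopy; dye then dissolved and read on a plate reader. Three experiments; means ± SD.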

Series [16] has as its system NCI-H1975. Description: Effect on Cullin3 neddylation in human NCI-H1975 cells transfected with DCN1 siRNA3 by densitometric method. It is filed as functional, cell-based. The method in brief:
as §1

Series [17] relates to PC-9. Description: Induction of apoptosis in human PC9 cells assessed as late apoptotic cells at 5 uM after 48 hrs by Annexin V-FITC/propidium iodide staining based flow cytometry (reference value: 1.57%). It is filed as functional.
The subject of series [18] is PC-9. Description: Induction of apoptosis in human PC9 cells assessed as late apoptotic cells at 10 uM after 48 hrs by Annexin V-FITC/propidium iodide staining based flow cytometry (reference value: 1.57%). It is filed as functional.
Series [19] has as its target T1, DCN1-like protein 5 (Homo sapiens, UniProt Q9BTE7).
T1 sequence (Q9BTE7 whole entry): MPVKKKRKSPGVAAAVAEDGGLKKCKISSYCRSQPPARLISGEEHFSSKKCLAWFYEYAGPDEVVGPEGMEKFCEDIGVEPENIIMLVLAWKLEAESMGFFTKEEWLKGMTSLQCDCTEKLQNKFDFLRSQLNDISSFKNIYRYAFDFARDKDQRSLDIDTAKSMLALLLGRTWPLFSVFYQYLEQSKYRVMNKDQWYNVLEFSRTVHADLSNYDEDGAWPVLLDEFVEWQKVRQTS
Briefly: Binding affinity to N-terminal GST tagged recombinant DCN5 (unknown origin) (47 to 237 residues) expressed in Escherichia coli BL21(DE3) assessed as reduction in DCN1/FAM-labelled N-terminal acetylated UBE2M (1 to 21 residues) protein-protein interaction after 30 mins by HTRF assay. The essentials:
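HTRF competition: 5nM GST-tagged DCN (1-5) and 5nM AcUBE2M1-21-biotin peptide, with streptavidin-XL665 and anti-GST cryptate, in 100mM phosphate buffer pH 6.5 with 0.02% Tween-20. Cocktail pre-incubated 30min at room temperature, compound added, then 30min more. Excitation 320nm, emission 615/665nm. Ki from three independent repeats, mean ± SD.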

Series [20] concerns A549. Briefly: Induction of apoptosis in human A549 cells assessed as early apoptotic cells at 10 uM after 48 hrs by Annexin V-FITC/propidium iodide staining based flow cytometry (reference value: 3.63%). It is filed as functional.
Series [21] relates to A549. Description: Induction of apoptosis in human A549 cells assessed as necrotic cells at 10 uM after 48 hrs by Annexin V-FITC/propidium iodide staining based flow cytometry (reference value: 0.88%). It is filed as functional.
Series [22] deals with A549. Briefly: Induction of apoptosis in human A549 cells assessed as viable cells at 2.5 uM after 48 hrs by Annexin V-FITC/propidium iodide staining based flow cytometry (reference value: 92.9%). It is filed as functional. Particulars: A549, 48 h, read-out: Activity.

Structures are written as SMILES. Calls of active or inactive are those of the source. No cut-off for these calls is given here.

Consider 1 compound from ChEMBL document CHEMBL4396897, “Potent 5-Cyano-6-phenyl-pyrimidin-Based Derivatives Targeting DCN1-UBE2M Interaction” (J Med Chem, 2019).

Chain of DCN1-like protein 1 (Q96GG9 whole entry, the tested form may be a part): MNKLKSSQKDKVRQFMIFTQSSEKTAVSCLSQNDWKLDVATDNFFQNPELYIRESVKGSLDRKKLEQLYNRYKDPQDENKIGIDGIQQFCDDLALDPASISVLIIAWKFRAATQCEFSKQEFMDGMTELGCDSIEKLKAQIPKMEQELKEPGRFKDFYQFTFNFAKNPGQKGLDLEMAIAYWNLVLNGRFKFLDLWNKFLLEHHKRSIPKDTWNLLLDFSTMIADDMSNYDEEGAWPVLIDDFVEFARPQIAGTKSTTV

As for `C#CCSc1nc(Sc2nccs2)c(C#N)c(-c2ccc(C)cc2)n1`, in [1], the solubility entry is given as “Soluble”. Besides, the viability at 5 µM in series [2] is 37.7%; in [10] it was 63.8%. For the same compound, the Activity in series [3] was 7.02%; in series [4], “Tde”; in series [5], 2.74%; in series [6], 46.9%; in [11], 8.15%; in series [13] it was “Tde”. Further, the Activity in series [17] was determined as 22.7%; in series [18], 57.2%; in series [20], 2.52%; in [21] it was 0.72%. Also, the outcome in series [7] and in [16] was inactive. Besides, the viability at 10 µM in series [8] was 17.1%; in series [9], 23.4%; in [14], 15.7%. In series [12], the IC50 is 15.7 nM. Besides, the Ki in [12] turned out to be 13.7 nM; in series [19] it was 2140 nM. The inhibition result in series [15] was “Dose-dependent effect”. For the same compound, the viability at 2.5 µM in series [22] turned out to be 82.2%.
